# Screens: PubChem, Sanford-Burnham Center for Chemical Genomics
# G6PDH CS = L. mesenteroides G6PDH inhibitors, counter-screen for G6PDH-coupled screening assays, biochemical, Leuconostoc mesenteroides enzyme; AID 1020, 2008; inhibition, % at 5 µM; Purified L. mesenteroides G6PDH, diaphorase/resazurin coupled fluorescence, 45 min; actives 0.12% (n = 200,000); in the data active means inhibition above about 50%
# Diaphorase inh = diaphorase inhibitors and chemical oxidizers, primary screen, counter-screen for diaphorase-coupled primary assays, biochemical, uHTS, resorufin fluorescence; diaphorase resazurin-to-resorufin fluorescence, NADH, 16 min; bacterial (C. kluyveri) enzyme, not human; inhibition, % at 20 µM; actives 0.69% (n = 190,000);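 active means primary screen inhibition at 20 µM above a set limit, cut at about 50% in these data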;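 further: plate controls were DMSO with full reaction for no effect and wells lacking NADH for full effect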
#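 Assay system: diaphorase enzyme from Clostridium kluyveri; Input: enzyme working solution with 0.14 U/mL diaphorase; Timing: 16 min at room temperature; Technique: resorufin fluorescence, excitation 544 nm, emission 590 nm; Benchmarks: positive control minus NADH, DMSO neutral control.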
# PfGluPho inh = PfG6PD enzyme inhibitors, primary screen, biochemical, fluorescence intensity, uHTS; glucose-6-phosphate dehydrogenase-6-phosphogluconolactonase (Plasmodium falciparum 3D7); PfGluPho enzyme, NADPH resazurin-diaphorase fluorescence; inhibition, % at 20 µM; actives 0.78% (n = 350,000); AID 504690, 2011;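 active means inhibition reaching at least a set limit at 20 µM in the primary screen, cut at about 59% in these data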;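 further: 0% = DMSO wells with substrate and 100% = DMSO wells lacking glucose-6-phosphate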
# HKDC1 inh = HKDC1 hexokinase inhibitors, primary screen, biochemical, fluorescence, uHTS; actives 0.16% (n = 340,000); inhibition, % at 20 µM; AID 493160, 2011; Q2TB90; recombinant HKDC1, G6PDH/diaphorase resazurin coupled fluorescence;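 active means inhibition above about 35% when tested at 20 µM, limit read from the data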;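 further: plate controls were DMSO wells with enzyme for no effect and DMSO wells lacking enzyme for full effect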
# Target sequence (Q2TB90 whole entry, looked up): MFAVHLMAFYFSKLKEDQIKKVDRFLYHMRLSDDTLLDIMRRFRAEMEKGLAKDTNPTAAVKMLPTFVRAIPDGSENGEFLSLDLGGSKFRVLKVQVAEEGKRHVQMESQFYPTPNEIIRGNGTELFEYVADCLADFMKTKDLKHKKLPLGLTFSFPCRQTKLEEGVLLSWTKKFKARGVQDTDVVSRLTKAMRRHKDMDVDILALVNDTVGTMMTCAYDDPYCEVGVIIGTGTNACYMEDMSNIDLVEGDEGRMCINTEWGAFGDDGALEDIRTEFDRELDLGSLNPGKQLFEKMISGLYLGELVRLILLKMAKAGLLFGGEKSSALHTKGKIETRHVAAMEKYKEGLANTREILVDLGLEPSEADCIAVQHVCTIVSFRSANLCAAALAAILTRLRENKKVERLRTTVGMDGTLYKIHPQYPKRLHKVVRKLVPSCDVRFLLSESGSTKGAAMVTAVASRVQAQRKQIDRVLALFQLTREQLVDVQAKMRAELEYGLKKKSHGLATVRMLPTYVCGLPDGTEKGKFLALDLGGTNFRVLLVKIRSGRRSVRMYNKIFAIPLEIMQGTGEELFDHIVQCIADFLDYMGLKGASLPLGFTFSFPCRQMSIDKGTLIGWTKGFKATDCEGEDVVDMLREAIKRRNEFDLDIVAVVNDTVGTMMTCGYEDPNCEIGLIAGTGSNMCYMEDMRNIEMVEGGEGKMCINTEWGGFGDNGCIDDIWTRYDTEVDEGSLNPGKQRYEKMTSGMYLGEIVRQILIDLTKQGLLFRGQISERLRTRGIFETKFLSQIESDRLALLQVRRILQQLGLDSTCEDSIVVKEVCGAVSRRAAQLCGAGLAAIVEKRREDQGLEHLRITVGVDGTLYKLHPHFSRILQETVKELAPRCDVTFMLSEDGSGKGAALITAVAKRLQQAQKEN
#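 Incubation: 90 min at room temperature in dark / Material: recombinant HKDC1 (HK5) hexokinase enzyme, produced in-house / Quantity: enzyme 5 µg/mL final / Compound: one dose of 20 µM, 1% DMSO / Reagent: glucose and ATP substrates / Buffer or medium: Tris pH 8.0 buffer with MgCl2, Tween-20, BSA, BME / Technique: resorufin fluorescence at 613 nm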
# Diaphorase act = compounds boosting diaphorase resazurin reduction – biochemical, uHTS, resorufin fluorescence, counter-screen for diaphorase-coupled primary assays, primary screen; Diaphorase/resazurin coupled assay, 16 min; stronger effect = higher value; 1 = vehicle wells, 0 = NADH-free wells; activation factor at 20 µM; actives 0.005% (n = 190,000);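 active means diaphorase activity raised at least twofold by the compound at 20 µM; inactive means activation factor below 2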
#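 Material: purified diaphorase enzyme from Clostridium kluyveri / Medium: HEPES pH 7.4 buffer with MgCl2 and Tween 20 / Schedule: enzyme reaction of 16 min at room temperature / Measured by: resorufin fluorescence, excitation 544 nm, emission 590 nm / Evaluation: rise in resorufin formation, marking diaphorase activation or chemical reduction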
# PfG6PD confirm = PfG6PD inhibitors, hit retest, confirmation, biochemical, fluorescence intensity, single concentration | shares compounds with PfGluPho inh | recombinant PfGluPho, NADPH-diaphorase-resazurin fluorescence | inhibition, % at 20 µM | actives 34% (n = 2,400) | AID 504753, 2011;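 active means inhibition of at least 50% at 20 µM in any single replicate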;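 further: 0% = DMSO with substrate and 100% = DMSO lacking glucose-6-phosphate substrate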
# Diaph ctr 10uM = diaphorase inhibitors and chemical oxidizers, confirmation, counter-screen for P. falciparum G6PD inhibitor project, biochemical, fluorescence intensity, 10 µM NADPH; shares compounds with PfGluPho inh; diaphorase-coupled resazurin reduction, NADPH 10 uM; inhibition, % at 20 µM; actives 39% (n = 820); AID 504862, 2011;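 active means average inhibition reaching 50% or more with the compound at 20 µM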;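 further: resorufin red fluorescence formed as diaphorase reduces resazurin using NADPH; 0% = DMSO with enzyme and 100% = DMSO without enzyme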
# Diaphorase 30uM = diaphorase inhibitors and chemical oxidizers, confirmation, counter-screen for P. falciparum G6PD inhibitor project, biochemical, fluorescence intensity, 30 µM NADPH; shares compounds with PfGluPho inh; actives 29% (n = 820); Diaphorase/resazurin coupled assay, resorufin fluorescence; inhibition, % at 20 µM; AID 504863, 2011;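 active means inhibition averaging 50% or more, tested at 20 µM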;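 further: 0% = DMSO with enzyme and 100% = DMSO wells lacking diaphorase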
# Numbers without * were called inactive; . = not tested or not shown. Only some compounds are listed: those with a hit (about 1.2% of all), similar ones and a draw of the others.
SMILES,G6PDH CS,Diaphorase inh,PfGluPho inh,HKDC1 inh,Diaphorase act,PfG6PD confirm,others
COc1cc(/C=N/Nc2nncn2N)ccc1OCc1c(C)no[n+]1[O-],.,.,82*,3,.,63*,Diaph ctr 10uM=34;Diaphorase 30uM=24
O=C1CCCC2=C1C(c1ccc(Cl)cc1)C1C(=O)c3ccccc3C1=N2 (stereo unspecified),5,24,72*,-1,0.8,36,
CCc1c(C)nc2c(Br)cccc2c1SCCC#N,6,12,59*,-1,0.9,-5,
O=C1CC2CCCN2C=C1I (stereo unspecified),.,.,19,2,.,.,
Cc1c(/C=C/C(=O)c2ccccc2)cnn1C,5,-10,9,0,1.1,.,
COC(=O)COc1ccc(S(=O)(=O)Nc2ccc3c(c2)OCCO3)cc1C,.,.,-6,-4,.,.,
CC(=O)c1cccc(NC(=O)c2ccc(N(Cc3ccc(C)cc3)S(C)(=O)=O)cc2)c1,4,14,2,0,0.9,.,
Oc1ccc(/C=N/N2CCOCC2)c(O)c1O,52*,69*,87*,1,0.3,48,
O=C(CCC(=O)OCC(=O)c1ccc([N+](=O)[O-])cc1)Nc1ccccc1Cl,.,.,68*,-7,.,54*,Diaph ctr 10uM=2;Diaphorase 30uM=-3
CCn1c(SCC(=O)Nc2ccccc2OC)nnc1-c1cnccn1,3,9,78*,-5,0.9,53*,Diaph ctr 10uM=43;Diaphorase 30uM=45
Oc1ccc(/C=N/Nc2cc(N3CCOCC3)nc(N3CCOCC3)n2)cc1,.,.,-3,16,.,.,
N#C/C(=C/c1ccc(N2CCCCCC2)o1)c1cccc(F)c1,18,29,65*,4,0.7,-4,
COc1ccc(OC)c(NC(=O)NCCc2cccc(Cl)c2)c1,-2,-11,7,6,1.1,.,
Cc1ccc(S(=O)(=O)Nc2nc(C)c(C(=O)N/N=C/c3ccccc3)s2)cc1,3,12,76*,-6,0.9,67*,Diaph ctr 10uM=62*;Diaphorase 30uM=48
CCOC(=O)C(C)On1c(-c2cccc(Cl)c2)nc2ccc([N+](=O)[O-])cc21 (stereo unspecified),2,13,64*,-5,0.9,2,
c1cc(CNc2ccc3c(c2)OCO3)ccn1,-28,32,61*,23,0.7,53*,Diaph ctr 10uM=15;Diaphorase 30uM=11
Cc1ccc(S(=O)(=O)NNc2ccccc2)cc1,1,26,65*,-8,0.7,47*,Diaph ctr 10uM=42;Diaphorase 30uM=19
COc1ccc(N(C(=O)CNC(=O)c2ccco2)C(C(=O)NCC2CCCO2)c2ccc(OC)c(OC)c2)cc1 (stereo unspecified),.,.,-3,-6,.,.,
Cc1ccc(C(=O)NCC(=O)NCC(c2cccs2)N(C)C)cc1C (stereo unspecified),.,.,-8,4,.,.,
Cc1cc(-c2nnc(SCC(=O)Nc3c(C)cccc3C)n2N)n[nH]1,.,.,1,0,.,.,
CC(=O)Nc1cc(C(C)(C)C)c(O)c(C(C)(C)C)c1,4,24,81*,-2,0.8,-8,
COC(=O)CCCC1=CC2=CC(=O)C(C)(OC(=O)c3cccs3)C(=O)C2=CN1CCc1ccccn1 (stereo unspecified),.,.,70*,21,.,23,
O=C(Nc1ccc(N2CCOCC2)cc1)c1ccc2ncsc2c1,.,.,66*,-4,.,22,
O=C(/N=C1\NC(=O)C(F)(C(F)(F)F)S1)NC1CCCCC1 (stereo unspecified),-9,24,73*,-4,0.8,33,
Cc1ccc(C(=O)COC(=O)c2cnccn2)cc1,2,0,1,1,1,.,
SMILES,G6PDH CS,Diaphorase inh,PfGluPho inh,HKDC1 inh,Diaphorase act,PfG6PD confirm,others
C#CCOCCOCCOCCNc1nc(N2CCN(C(=O)[C@H](CCC(=O)O)n3cc(C(N)[C@H](C)CC)nn3)CC2)nc(N2CCN(C(=O)[C@H](Cc3cc4ccccc4[nH]3)n3cc(C(N)[C@H](C)CC)nn3)CC2)n1 (stereo partly specified),-2,-15,.,.,1.2,.,
Fc1ccc(-c2nc3n(n2)Cc2ccccc2-3)cc1,-11,9,45,6,0.9,.,
O=C(Cn1cnc2c(NCc3ccccc3)ncnc21)NCCc1cc2ccccc2[nH]1,.,.,-3,-2,.,.,
CC(=C/c1ccccc1)/C=N/n1c(-c2ccco2)n[nH]c1=S,-5,42,11,8,0.6,.,
CC1(C)Oc2ccccc2OC1(O)c1ccc2ccccc2n1 (stereo unspecified),8,6,1,-4,0.9,.,
CC(C)CC(NC(=O)C1CCC(=O)N1)C(=O)NC(CC(C)C)C(=O)N1CCCC1C(N)=O (stereo unspecified),.,.,-6,-8,.,.,
O=C(/C=C/c1ccccc1)NC(NC(=S)Nc1cccc(Cl)c1)C(Cl)(Cl)Cl (stereo unspecified),6,15,-5,0,0.9,.,
COc1ccccc1N(C(=O)CCl)c1cn(C(C)=O)c2ccccc12,.,.,-13,8,.,.,
Cc1ccc(CCNC(=O)c2cc(-c3ccncc3)nc3ccc(S(=O)(=O)N4CCOCC4)cc23)cc1,.,.,-26,-3,.,.,
Cc1sc2ncnc(N3CCC(C(=O)N4CC(C)SC4=Nc4ccc(Cl)cc4)CC3)c2c1C (stereo unspecified),.,.,4,6,.,.,
Cc1cc(C)c2nc(C)cc(Nc3ccc(C(=O)N4CCOCC4)cc3)c2c1,.,.,-4,-1,.,.,
O=C(CNC(=O)c1cccs1)NCC(=O)OCC(=O)c1ccc([N+](=O)[O-])cc1,14,6,67*,14,0.9,63*,Diaph ctr 10uM=3;Diaphorase 30uM=-2
O=c1ccn(-c2cccc(C(F)(F)F)c2)nc1-c1ccn(-c2ccccc2F)n1,2,16,104*,-1,0.8,102*,Diaph ctr 10uM=97*;Diaphorase 30uM=78*
Cc1c(/C=C/C(=O)c2ccc(Cl)s2)cnn1C,7,2,60*,8,1,52*,Diaph ctr 10uM=63*;Diaphorase 30uM=39
COc1ccc(/C=C2\C(=O)NC(=O)c3ccccc32)cc1OC,.,.,69*,18,.,42,
N#C/C(=C\c1cc2c(cc1Br)OCO2)C(=O)NCC1CCCO1 (stereo unspecified),.,.,4,1,.,.,
CCOc1cccc(CNc2ccc(O)cc2)c1OCc1ccc(Cl)cc1,13,44,70*,19,0.6,-1,
